In ChEMBL document CHEMBL1817588, “Design and synthesis of 1,3-biarylsulfanyl derivatives as new anti-breast cancer agents” (Bioorg Med Chem, 2011):
Activity calls are given as the source filed them. The rule behind the calls is not given here.

Key:
MCF7 [1] = test: Antiproliferative activity against human MCF7 cells expressing estrogen receptor after 48 hrs by MTT assay; assay type: functional, cell-based; conditions: MCF7, 48 h
Outline: (§1)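 Cells seeded at 1×10^4/well in DMEM with 10% FBS for 24 h at 37 °C, then exposed to compounds for 48 h. MTT (5 mg/mL) added for 4 h. Formazan dissolved in DMSO and absorbance read at 540 nm. Routine culture used DMEM with 10% FBS, 5% CO2, reduced to 2% FBS for growth inhibition.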

Ishikawa [2] = test: Antiproliferative activity against human Ishikawa cells expressing estrogen receptor after 48 hrs by MTT assay; assay type: functional, cell-based; outline: as §1
MDA-MB-231 [3] = test: Antiproliferative activity against estrogen receptor-deficient human MDA-MB-231 cells […] at 50 uM after 48 hrs by MTT assay; assay type: functional, cell-based
MCF7 [4] = test: Antiproliferative activity against human MCF7 cells expressing estrogen receptor at 50 uM after 48 hrs by MTT assay; assay type: functional, cell-based
Ishikawa [5] = test: Antiproliferative activity against human Ishikawa cells expressing estrogen receptor at 50 uM after 48 hrs by MTT assay; assay type: functional, cell-based
MDA-MB-231 [6] = test: Antiproliferative activity against estrogen receptor-deficient human MDA-MB-231 cells […] after 48 hrs by MTT assay; assay type: functional, cell-based; conditions: MDA-MB-231, 48 h; outline: as §1
HEK293 [7] = test: Antiproliferative activity against human HEK293 cells after 48 hrs by MTT assay; assay type: cell-based; conditions: HEK293, 48 h; outline: as §1
Rattus norvegicus [8] = organism: Rattus norvegicus; test: Displacement of [3H]-estradiol from estrogen receptor in rat uteri after 18 hrs by scintillation counting relative to 17beta-estradiol
Outline: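 Cytosol from uteri of immature 20–21-day-old rats, in TEA buffer pH 7.4 (10 mM Tris, 1.5 mM EDTA, 0.02% azide). Incubated in triplicate with fixed 3H-estradiol ± competitor (DMF ≤5% final) for 18 h at 4 °C. Free ligand removed with dextran-coated charcoal (15 min, 800g 10 min), then supernatant counted. RBA taken at 50% inhibition from the bound-versus-log concentration plot.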

Rattus norvegicus [9] = test: Estrogenic activity in Sprague-Dawley rat assessed as increase in uterine weight administered as po daily once for 3 days relative to control; assay type: functional; set-up: concentration or dose not given beside the values
Outline: (§2)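 Immature female Sprague-Dawley rats given oral dosing once daily for 3 days on days 28–30 of age. Antiestrogenic arm co-dosed ethynylestradiol 0.02 mg/kg in 10% ethanol-water. Autopsy 24 h after last dose (day 31). Uterus excised, blotted and weighed, with vaginal opening and cornification also scored. Inhibition computed as (E − T)×100/E versus ethynylestradiol alone. Estrogenic gain expressed as percent increase over vehicle control.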

Rattus norvegicus [10] = test: Antiestrogenic activity in Sprague-Dawley rat assessed as inhibition of uterine weight gain administered as po daily once for 3 days relative to 17alpha-ethynylestradiol; assay type: functional; outline: as §2
Rattus norvegicus [11] = test: Antiimplantation activity in Sprague-Dawley albino rat at 20 mg/kg, po after 10 days; assay type: functional
Outline: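 Sperm-positive adult Sprague-Dawley females (180–220 g) mated with proven-fertile males. Compounds given orally as a gum acacia suspension on days 1–5 post-coitum, 5–7 animals per group. Vehicle-only group served as control.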

Bone [12] = test: Antiosteoporotic activity in Sprague-Dawley rat [45Ca] pre-labeled bone assessed as inhibition of PTH-induced bone resorption after 96 hrs
Bone [13] = test: Antiosteoporotic activity in Sprague-Dawley rat [45Ca] pre-labeled bone assessed as inhibition of PTH-induced bone resorption after 96 hrs relative to control
HEK293 [14] = test: Antiproliferative activity against human HEK293 cells at 50 uM after 48 hrs by MTT assay; assay type: cell-based; conditions: hek293, 48 h

SMILES | IC50 (MCF7 [1]) | IC50 (Ishikawa [2]) | Activity (Ishikawa [5]) | IC50 (MDA-MB-231 [6]) | other results
CSC(CC(=O)c1ccccc1)c1ccccc1 (centres undefined) | 25 µM | 25 µM |  |  | Activity (MDA-MB-231 [3]): inactive
Cc1ccc(SC(CC(=O)c2ccccc2)c2ccccc2)cc1 (centres undefined) |  |  | inactive |  | Activity (MCF7 [4]): inactive; Activity (MDA-MB-231 [3]): inactive
Cc1ccc(SC(CC(=O)c2cccc(Cl)c2)c2ccc(C)cc2)cc1 (centres undefined) | 27 µM |  | inactive | 41 µM | 
O=C(CC(Sc1ccc(O)cc1)c1ccccc1)c1ccc(OCCN2CCCCC2)cc1 (centres undefined) | 9.6 µM | 16.2 µM |  | 16.5 µM | IC50 (HEK293 [7]): 75.2 µM; RBA (Rattus norvegicus [8]): 5.27%; Activity (Rattus norvegicus [9]): 58%; inhibition (INH) (Rattus norvegicus [10]): 34%; Activity (Rattus norvegicus [11]): 100%; T/C (Bone [12]): 0.787; inhibition (INH) (Bone [13]): 21.3%
COc1ccc(C(=O)CC(Sc2ccc(C)cc2)c2ccc(OC)cc2)cc1 (centres undefined) | 18 µM |  | inactive | 28 µM | Activity (HEK293 [14]): Non-toxic
COc1ccc(C(CC(=O)c2ccccc2)Sc2ccc(C)cc2)cc1 (centres undefined) | 23 µM | 17 µM |  | 45 µM | 
COc1ccc(C(=O)CC(Sc2ccccc2)c2ccccc2)cc1 (centres undefined) | 29 µM |  | inactive | 41 µM | 
CCSC(CC(=O)c1ccccc1)c1ccc(O)cc1 (centres undefined) |  |  | inactive |  | Activity (MCF7 [4]): inactive; Activity (MDA-MB-231 [3]): inactive
O=C(CC(Sc1ccc(Cl)cc1)c1ccccc1)c1ccc(Cl)cc1 (centres undefined) | 28 µM | 24 µM |  | 31 µM | 
CCSC(CC(=O)c1ccc(OCCN(C)C)cc1)c1ccccc1 (centres undefined) | 27 µM |  | inactive | 38 µM | IC50 (HEK293 [7]): 32.8 µM; RBA (Rattus norvegicus [8]): 0.246%; Activity (Rattus norvegicus [9]): 212%; inhibition (INH) (Rattus norvegicus [10]): 4%; Activity (Rattus norvegicus [11]): inactive; T/C (Bone [12]): 0.944; inhibition (INH) (Bone [13]): 5.6%
O=C(CC(Sc1ccc(O)cc1)c1ccccc1)c1ccc(OCCN2CCCC2)cc1 (centres undefined) | 28.6 µM | 16 µM |  | 27 µM | IC50 (HEK293 [7]): 27.5 µM; RBA (Rattus norvegicus [8]): 0.67%; Activity (Rattus norvegicus [9]): 101%; inhibition (INH) (Rattus norvegicus [10]): 18%; Activity (Rattus norvegicus [11]): 60%; T/C (Bone [12]): 0.902; inhibition (INH) (Bone [13]): 9.8%
O=C(CC(Sc1ccc(Cl)cc1)c1ccccc1)c1ccc([N+](=O)[O-])cc1 (centres undefined) | 25 µM | 21 µM |  | 29 µM | 
COc1ccc(C(CC(=O)c2ccccc2)SCCC(=O)O)cc1 (centres undefined) |  | 24 µM |  | 44 µM | Activity (MCF7 [4]): inactive
COc1ccc(C(CC(=O)c2ccc(Cl)cc2)Sc2ccccc2)cc1 (centres undefined) |  | 25 µM |  |  | Activity (MCF7 [4]): inactive; Activity (MDA-MB-231 [3]): inactive
Cc1cccc(SC(CC(=O)c2ccccc2)c2ccc(O)cc2)c1 (centres undefined) | 25 µM | 22 µM |  | 35 µM | 
CCSC(CC(=O)c1ccc(OC)cc1)c1ccc(OC)cc1 (centres undefined) | 27 µM |  | inactive |  | Activity (MDA-MB-231 [3]): inactive
O=C(CC(Sc1ccccc1)c1ccccc1)c1ccc(O)cc1 (centres undefined) | 24 µM |  | inactive | 38 µM | 

SMILES | IC50 (MCF7 [1]) | IC50 (Ishikawa [2]) | Activity (Ishikawa [5]) | IC50 (MDA-MB-231 [6]) | other results
O=C(c1ccc(OCCN2CCCCC2)cc1)c1c(-c2ccc(O)cc2)sc2cc(O)ccc12 [RALOXIFENE] |  |  |  |  | T/C (Bone [12]): 0.62; inhibition (INH) (Bone [13]): 38%
O=C(CC(Sc1ccc([N+](=O)[O-])cc1)c1ccccc1)c1ccccc1 (centres undefined) |  | 23 µM |  | 44 µM | Activity (MCF7 [4]): inactive
CCSC(CC(=O)c1ccccc1)c1ccc(OC)cc1 (centres undefined) | 24 µM |  | inactive |  | Activity (MDA-MB-231 [3]): inactive
O=C(CC(Sc1ccccc1)c1ccccc1)c1cccc([N+](=O)[O-])c1 (centres undefined) | 25 µM | 21 µM |  | 38 µM | 
COc1ccc(C(CC(=O)c2ccccc2)Sc2ccc(Cl)cc2)cc1 (centres undefined) | 25 µM | 22 µM |  | 36 µM | 
O=C(CC(Sc1ccccc1)c1ccc(O)cc1)c1ccccc1 (centres undefined) | 19 µM |  | inactive | 33 µM | IC50 (HEK293 [7]): 31.4 µM
O=C(CC(Sc1ccccc1)c1ccccc1)c1ccc2ccccc2c1 (centres undefined) | 30 µM | 26 µM |  | 48 µM | 
O=C(O)CCSC(CC(=O)c1ccccc1)c1ccccc1 (centres undefined) |  | 23 µM |  | 42 µM | Activity (MCF7 [4]): inactive
O=C(CC(Sc1ccc(Cl)cc1)c1ccccc1)c1ccccc1 (centres undefined) |  |  | inactive |  | Activity (MCF7 [4]): inactive; Activity (MDA-MB-231 [3]): inactive
CC/C(=C(\c1ccccc1)c1ccc(OCCN(C)C)cc1)c1ccccc1 [TAMOXIFEN] | 12.5 µM | 22.5 µM |  |  | RBA (Rattus norvegicus [8]): 2.2%; Activity (Rattus norvegicus [9]): 155%; inhibition (INH) (Rattus norvegicus [10]): 49%
O=C(CC(Sc1ccccc1)c1ccccc1)c1cccc(Cl)c1 (centres undefined) | 29 µM | 29 µM |  | 32 µM | 
O=C(CC(Sc1ccc(O)cc1)c1ccc(O)cc1)c1ccc(OCCN2CCCC2)cc1 (centres undefined) | 25 µM | 17.3 µM |  | > 50 µM | IC50 (HEK293 [7]): 28.7 µM; RBA (Rattus norvegicus [8]): 5.15%; Activity (Rattus norvegicus [9]): 111%; inhibition (INH) (Rattus norvegicus [10]): 24%; Activity (Rattus norvegicus [11]): inactive; T/C (Bone [12]): 0.934; inhibition (INH) (Bone [13]): 6.6%
O=C(CC(Sc1ccc(O)cc1)c1cccc(O)c1)c1ccc(OCCN2CCCCC2)cc1 (centres undefined) | 12.2 µM | 17 µM |  | 19 µM | IC50 (HEK293 [7]): 65.8 µM; RBA (Rattus norvegicus [8]): 4.47%; Activity (Rattus norvegicus [9]): 79%; inhibition (INH) (Rattus norvegicus [10]): 31%; Activity (Rattus norvegicus [11]): 100%; T/C (Bone [12]): 0.812; inhibition (INH) (Bone [13]): 18.8%
CCSC(CC(=O)c1ccc(OCCN2CCCC2)cc1)c1ccccc1 (centres undefined) | 27 µM | > 50 µM |  | > 50 µM | IC50 (HEK293 [7]): 29.2 µM; RBA (Rattus norvegicus [8]): 0.191%; Activity (Rattus norvegicus [9]): 152%; inhibition (INH) (Rattus norvegicus [10]): 9%; Activity (Rattus norvegicus [11]): 100%; T/C (Bone [12]): 0.963; inhibition (INH) (Bone [13]): 3.7%
Cc1ccc(C(CC(=O)c2cccc(Cl)c2)Sc2ccccc2)cc1 (centres undefined) | 25 µM | 28 µM |  | 36 µM | 
COc1ccc(C(=O)CC(Sc2ccc(Cl)cc2)c2ccccc2)cc1 (centres undefined) |  | 22 µM |  |  | Activity (MCF7 [4]): inactive; Activity (MDA-MB-231 [3]): inactive
